Article PMC7668563 (International journal of molecular biology (Edmond, Okla.), 2020)
Where two headings read alike, the source gives them in different places.

How the values were obtained:
[1] = biological target: T1, apo-human transferrin (apo-hTf) (Homo sapiens, UniProt P02787); assay: Fluorescence quenching of apo-hTf; type: binding; settings: for biomolecular quenching rate constant kq: kq=Ksv/τ0; for Stern-Volmer quenching constant Ksv / number of binding sites n: pH 7.4; for quenching association constant Ka: pH 7.4, modified Stern-Volmer
T1 sequence (P02787 20-698): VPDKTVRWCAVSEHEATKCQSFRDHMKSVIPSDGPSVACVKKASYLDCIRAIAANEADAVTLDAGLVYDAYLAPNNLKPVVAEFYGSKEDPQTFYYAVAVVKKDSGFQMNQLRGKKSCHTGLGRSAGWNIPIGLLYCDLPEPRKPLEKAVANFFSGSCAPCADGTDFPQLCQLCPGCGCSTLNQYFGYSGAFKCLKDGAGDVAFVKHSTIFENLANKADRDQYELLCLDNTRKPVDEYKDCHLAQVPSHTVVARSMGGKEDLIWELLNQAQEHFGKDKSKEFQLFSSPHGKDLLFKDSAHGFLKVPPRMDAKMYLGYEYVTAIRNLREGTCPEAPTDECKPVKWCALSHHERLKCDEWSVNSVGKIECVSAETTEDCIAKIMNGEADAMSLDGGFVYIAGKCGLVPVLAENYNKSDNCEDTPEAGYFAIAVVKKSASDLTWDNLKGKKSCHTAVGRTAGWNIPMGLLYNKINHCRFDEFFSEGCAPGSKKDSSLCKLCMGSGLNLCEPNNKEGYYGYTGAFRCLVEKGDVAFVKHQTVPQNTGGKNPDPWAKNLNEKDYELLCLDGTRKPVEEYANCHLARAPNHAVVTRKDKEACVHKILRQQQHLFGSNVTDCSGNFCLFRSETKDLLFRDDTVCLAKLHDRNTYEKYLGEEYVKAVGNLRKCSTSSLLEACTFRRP
Method in brief: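 Intrinsic fluorescence of apo-hTf in Tris-HCl pH 7.4 was titrated with test compound (Tris-HCl/2% DMSO). Conditions: excitation 280 nm, emission 290–500 nm, slits 10/5 nm, 1.0 cm quartz cell, at 296, 303, 310 and 317 K, triplicate titrations. Intensities were corrected for inner filter effect using absorbances at excitation and emission wavelengths. Ksv came from Stern-Volmer plots of F0/F vs [Q]; kq = Ksv/τ0 (τ0 ~1.0×10−8); Ka and n came from the modified Stern-Volmer equation.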

[2] = tested on: human colorectal adenocarcinoma cell line, HT-29; settings: cited from earlier work
[3] = tested on: human breast adenocarcinoma cell line, MCF-7; settings: cited from earlier work
[4] = biological target: T1, apo-human transferrin (apo-hTf); assay: UV-Vis absorbance titration of apo-hTf; type: binding
[5] = biological target: T1, apo-human transferrin (apo-hTf); assay: Thermodynamic parameters of apo-hTf complex formation; type: binding
Method in brief: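 Ksv values were obtained from apo-hTf fluorescence quenching at pH 7.4 at 296, 303, 310 and 317 K. ΔH°, ΔS° and ΔG° were derived from linear regression of ln(Ksv) vs 1/T (Van't Hoff equation).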

[6] = biological target: T1, apo-human transferrin (apo-hTf); assay: Far-UV circular dichroism titration of apo-hTf, secondary structure content
Method in brief: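 Apo-hTf (4.0×10−7 mol L−1) in 2 mM Tris-HCl pH 7.4 was titrated with a 1.0×10−3 mol L−1 stock of test compound in Tris-HCl/2% DMSO, to final 0–2.4×10−6 mol L−1. Far-UV CD was recorded from 190–250 nm under nitrogen in a 1.0 cm cell: six scans at 100 nm/min. Baseline was buffer ± DMSO at room temperature. α-Helix was derived from MRE at 208 nm; β-sheet and random coil by the CD-RRG method.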

[7] = biological target: T1, apo-human transferrin (apo-hTf); assay: Fluorescence resonance energy transfer; type: binding
Method in brief: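 Emission spectrum of 1.0×10−5 mol L−1 apo-hTf and absorption spectrum of 1.0×10−5 mol L−1 test compound were recorded in 20 mM Tris-HCl pH 7.4 at room temperature, 260–450 nm, and their spectral overlap determined. E was calculated from apo-hTf fluorescence without and with equimolar test compound. R0 and donor–acceptor distance r came from Förster equations.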

N.N.[Cl][Pt][Cl] [(NH3)2Pt(II)Cl2, cis-diamminedichloroplatinum (II), reference compound]
biomolecular quenching rate constant kq ([1]; 296 K): 1.35e+11 M⁻¹ s⁻¹
Stern-Volmer quenching constant Ksv ([1]; 296 K): 1350 M⁻¹
number of binding sites n ([1]; 296 K): 0.97
quenching association constant Ka ([1]; 296 K): 1100 M⁻¹
biomolecular quenching rate constant kq ([1]; 303 K): 1.1e+11 M⁻¹ s⁻¹
Stern-Volmer quenching constant Ksv ([1]; 303 K): 1100 M⁻¹
number of binding sites n ([1]; 303 K): 1.01
quenching association constant Ka ([1]; 303 K): 1200 M⁻¹
biomolecular quenching rate constant kq ([1]; 310 K): 9.8e+10 M⁻¹ s⁻¹
Stern-Volmer quenching constant Ksv ([1]; 310 K): 980 M⁻¹
number of binding sites n ([1]; 310 K): 1.04
quenching association constant Ka ([1]; 310 K): 1400 M⁻¹
biomolecular quenching rate constant kq ([1]; 317 K): 8.6e+10 M⁻¹ s⁻¹
Stern-Volmer quenching constant Ksv ([1]; 317 K): 860 M⁻¹
number of binding sites n ([1]; 317 K): 1.07
quenching association constant Ka ([1]; 317 K): 1600 M⁻¹
IC50 ([2]; read-out: IC50 (±SD), HT-29, ref 77): 66 µM
IC50 ([2]; read-out: IC50 (±SD), HT-29, ref 84): 23 µM
IC50 ([2]; read-out: IC50 (±SD), HT-29, ref 85): 76 µM
IC50 ([3]; read-out: IC50 (±SD), MCF-7, ref 83): 2 µM
IC50 ([3]; read-out: IC50 (±SD), MCF-7, ref 84): 4.6 µM
Ka at 280 nm ([4]; absorbance at 280 nm): 740 M⁻¹
Association constants, Ka, 280 nm ([4]; absorbance of apo-hTf at 280 nm, pH 7.4): 0.74 10^3 M^−1
∆G° ([5]; 296 K): -4.226 kcal/mol
∆G° ([5]; 303 K): -4.233 kcal/mol
∆G° ([5]; 310 K): -4.242 kcal/mol
∆G° ([5]; 317 K): -4.252 kcal/mol
∆H° ([5]; pH 7.4, from Ksv at 296-317 K): -3.86 kcal/mol
∆S° ([5]; pH 7.4, from Ksv at 296-317 K): 5.17 J/mol K
other secondary structure content of apo-hTf ([6]; compound concentration 0.4 (M)): 19.1%
random coil content of apo-hTf ([6]; compound concentration 0.4 (M)): 33.9%
α-helix content of apo-hTf ([6]; compound concentration 0.4 (M)): 28.9%
β-sheet content of apo-hTf ([6]; compound concentration 0.4 (M)): 18.1%
other secondary structure content of apo-hTf ([6]; compound concentration 0.8 (M)): 19.2%
random coil content of apo-hTf ([6]; compound concentration 0.8 (M)): 33.9%
α-helix content of apo-hTf ([6]; compound concentration 0.8 (M)): 28.7%
β-sheet content of apo-hTf ([6]; compound concentration 0.8 (M)): 18.2%
other secondary structure content of apo-hTf ([6]; compound concentration 1.2 (M)): 19.2%
random coil content of apo-hTf ([6]; compound concentration 1.2 (M)): 34%
α-helix content of apo-hTf ([6]; compound concentration 1.2 (M)): 28.5%
β-sheet content of apo-hTf ([6]; compound concentration 1.2 (M)): 18.3%
other secondary structure content of apo-hTf ([6]; compound concentration 1.6 (M)): 19.3%
random coil content of apo-hTf ([6]; compound concentration 1.6 (M)): 34%
α-helix content of apo-hTf ([6]; compound concentration 1.6 (M)): 28.3%
β-sheet content of apo-hTf ([6]; compound concentration 1.6 (M)): 18.4%
other secondary structure content of apo-hTf ([6]; compound concentration 2 (M)): 19.3%
random coil content of apo-hTf ([6]; compound concentration 2 (M)): 34.1%
α-helix content of apo-hTf ([6]; compound concentration 2 (M)): 28.1%
β-sheet content of apo-hTf ([6]; compound concentration 2 (M)): 18.5%
other secondary structure content of apo-hTf ([6]; compound concentration 2.4 (M)): 19.3%
random coil content of apo-hTf ([6]; compound concentration 2.4 (M)): 34.1%
α-helix content of apo-hTf ([6]; compound concentration 2.4 (M)): 28%
β-sheet content of apo-hTf ([6]; compound concentration 2.4 (M)): 18.6%
Förster critical energy transfer distance R0 ([7]; k^2=2/3, n=1.336, ØD=0.118): 7.4 nm
binding distance r (donor-acceptor) ([7]; k^2=2/3, n=1.336, ØD=0.118): 10.35 nm
efficiency of energy transfer E ([7]; room temperature, 1.0×10^−5 mol L^−1 each): 0.118
